Laboratory results published in publication PMC3356144 (Frontiers in Oncology, 2011).
pIC50: −log10 of the molar value. “Also recorded” adds a separate entry of the source. Values belong to the compound of their own block, whether it stands above or below them.

Tests used:
[1] = target: MLCP purified from pig aorta smooth muscle (Sus scrofa, UniProt P61292); test: MLCP/32P-MLC dephosphorylation inhibition assay; type: biochemical
How it was run: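 MLCP purified from pig aorta (PP1C plus truncated 60-kDa MYPT1). Substrate was chicken gizzard LC20 pre-labelled with [γ-32P]ATP. Reaction: 0.5 μM 32P-LC20, 50 nM MLCP, 0.1 nM okadaic acid, 1 mM DTT, 0.03% Brij35, 25 mM MOPS pH 7.0, with varied compound. Run 10 min at 30°C, stopped with TCA/BSA, released 32P counted. No-enzyme set as 0% and uninhibited as 100%; duplicates; IC50 by nonlinear regression.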

Solubility = type: physicochemical
LNCaP cells [2] = test: Growth inhibition; type: cell-based, human
How it was run: (§1)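 LNCaP seeded at 20,000 cells/well overnight in RPMI with 10% FBS, 1% L-glutamine, 1% pen/strep and 0.1 nM DHT. CWR22Rv1 (20,000/well), DU145 and PC-3 (5,000/well) seeded in the same medium without DHT. Treated with test compound in serum-free medium, five wells per concentration, for 48 h; vehicle was 0.001% DMSO. Viability read by WST-8 after 2 h at 450 nm (reference 655 nm). Initial-plating value subtracted, percent growth versus control calculated, GI50 derived; n = 5, SEM.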

CWR22Rv1 cells [3] = test: Growth inhibition; type: cell-based; conditions: Homo sapiens, CWR22Rv1, 48 h, CWR22Rv1 (CWR), 48 h treatment
How it was run: as §1

DU145 cells [4] = test: Growth inhibition; type: cell-based; conditions: Homo sapiens, DU-145, 48 h, DU145, 48 h treatment
How it was run: as §1

PC-3 cells [5] = test: Growth inhibition; type: cell-based; conditions: Homo sapiens, PC-3, 48 h, PC-3, 48 h treatment
How it was run: as §1

LNCaP cells [6] = test: BrdU uptake assay, LNCaP; type: cell-based, human; conditions: 1 μM, 24 h
How it was run: (§2)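 Cells seeded overnight in six-well plates: LNCaP 500,000/well, DU145 and PC-3 200,000/well. Treated with 1 μM test compound in serum-free medium for 24 h, then BrdU pulsed 1 h. Cells trypsinized, fixed in 4% formaldehyde 10 min, permeabilized, and labelled with FITC anti-BrdU 1 h at 25°C. Analysed by flow cytometry against untreated control; n = 3, mean ± SEM.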

DU145 cells [7] = test: BrdU uptake assay, DU145; type: cell-based, human; conditions: DU145, 1 μM, 24 h
How it was run: as §2

PC-3 cells [8] = test: BrdU uptake assay, PC-3; type: cell-based, human
How it was run: as §2

PC-3 cells [9] = test: Cell cycle analysis by FACS, PC-3; type: cell-based, human; conditions: 1 μM
How it was run: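 PC-3 seeded at 200,000 cells/well in six-well plates overnight, then serum-starved 24 h. Treated with 1 μM test compound; controls kept in serum-free medium. Incubated 6, 24 or 48 h, then trypsinized, ethanol-fixed and analysed for cell-cycle distribution by FACS. Values averaged from three independent experiments.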

CWR22Rv1 cells [10] = test: Cell cycle analysis by FACS, CWR22RV1; type: cell-based, human; conditions: CWR22RV1, 24 h
LNCaP cells [11] = test: Cell cycle analysis by FACS, LNCaP; type: cell-based, human
PC-3 cells [12] = test: Analysis of actin disruption; type: cell-based, human
How it was run: (§3)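 PC-3 seeded at 100,000 cells/dish in RPMI with 10% FBS and left to adhere 48 h. LNCaP seeded at 200,000 cells/dish and left 24 h in RPMI with 10% FBS and 0.1 nM DHT. Medium replaced with test compound (250 nM–5 μM) for 2 h. Cells fixed in 4% formaldehyde 10 min, permeabilized with 0.1% Triton X-100 30 min, stained with Alexa Fluor–phalloidin 10 min, then imaged against untreated controls.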

LNCaP cells [13] = test: Analysis of actin disruption; type: cell-based, human; conditions: 2 h, 250 nM up to highest dose 5 μM
How it was run: as §3

PC-3 cells [14] = test: Chemotaxis assay; type: cell-based, human; conditions: IGF-1 attractant
How it was run: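 96-well Boyden chamber with 8-μm porous membrane. 200,000 PC-3 cells per upper well in serum-free medium with test compound. Lower wells held IGF-1 plus the same compound concentration; serum-free medium served as negative control. Incubated overnight at 37°C, 5% CO2. Membrane fixed and Diff-Quik stained, upper-surface cells scraped off, absorbance read at 595 nm; n = 5, mean ± SEM.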

PC-3 cells [15] = test: Cellular morphology after treatment; type: cell-based, human; conditions: PC-3, 1 μM, 24 h
[16] = tested on: human prostate cancer tissue; test: Displacement of 17e staining of prostate tissue by calyculin A; type: binding; conditions: calyculin A 1 μM pretreatment 10 min, then 17e 10 μM 1 h
How it was run: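 Serial sections of human prostate tissue. One section stained with 10 μM test compound for 1 h. The adjacent section was pretreated with 1 μM calyculin A for 10 min before the same staining. Compound fluorescence intensity imaged and compared between paired sections.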

MLCP purified from pig aorta smooth muscle, sequence (P61292 2-327 limits assumed): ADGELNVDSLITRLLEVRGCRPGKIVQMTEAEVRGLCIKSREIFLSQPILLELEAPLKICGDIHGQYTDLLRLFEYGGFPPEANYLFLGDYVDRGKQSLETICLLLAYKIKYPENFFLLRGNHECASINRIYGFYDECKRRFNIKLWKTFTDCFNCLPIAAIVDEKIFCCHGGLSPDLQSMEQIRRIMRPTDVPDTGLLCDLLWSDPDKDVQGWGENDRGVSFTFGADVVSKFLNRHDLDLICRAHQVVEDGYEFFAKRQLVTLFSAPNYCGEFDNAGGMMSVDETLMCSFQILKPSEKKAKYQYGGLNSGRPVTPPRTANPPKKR

Structure (SMILES): N=C(N)Nc1nc(-c2ccc(OC(=O)c3ccc(-c4ccccc4)cc3)cc2)cs1 [13a, biphenyl-4-carboxylic acid 4-(2-guanidino-thiazol-4-yl)-phenyl ester]
pIC50 [1]: 4.13

Structure (SMILES): N=C(N)Nc1nc(-c2ccc(NC(=O)c3ccc4ccccc4c3)cc2)cs1 [13h, naphthalene-2-carboxylic acid [4-(2-guanidino-thiazol-4-yl)-phenyl]-amide]
Solubility (relative) (Solubility): much lower solubility than 17e

Structure (SMILES): COC[C@@H]([C@H](O)[C@H](O)C(=O)NCC[C@H](C)c1nc(/C=C/C[C@@H]2O[C@]3(C[C@@H](O)[C@@H]2C)O[C@H]([C@H](C[C@H](O)[C@H](C)[C@H](O)[C@H](C)/C=C(C)/C(C)=C/C=C/C(C)=C\C#N)OC)[C@H](OP(=O)(O)O)C3(C)C)co1)N(C)C [calyculin A]
Reduction in fluorescence intensity due to 17e (17e binding) [16]: 60%

Continued, in another order:

pIC50 [1]: 4.92
Solubility (relative) (Solubility): much lower solubility than 17e
Structure (SMILES): COc1cccc(-c2ccc(C(=O)Oc3ccc(-c4csc(NC(=N)N)n4)cc3)cc2)c1 [10a, 3′-methoxy-biphenyl-4-carboxylic acid 4-(2-guanidino-thiazol-4-yl)-phenyl ester]

pIC50 [1]: 3.08
Structure (SMILES): COc1ccc(-c2csc(N=C(N)N)n2)cc1 [13m, N-[4-(4-methoxy-phenyl)-thiazol-2-yl]-guanidine]

pIC50 [1]: 3.31
Structure (SMILES): Nc1nc(-c2ccc(OC(=O)c3ccc(-c4ccccc4)cc3)cc2)cs1 [14a, biphenyl-4-carboxylic acid 4-(2-amino-thiazol-4-yl)-phenyl ester]

GI50 of CRPC cell lines compared to AD prostate cells (LNCaP cells [2]; CRPC lines (CWR22Rv1, DU145, PC-3) versus LNCaP): four-fold lower
GI50 (LNCaP cells [2]; Homo sapiens, LNCaP, 48 h, 48 h treatment): ~2 µM
GI50 (DU145 cells [4]): ~0.5 µM
GI50 (PC-3 cells [5]): ~0.5 µM
Solubility (relative) (Solubility): higher solubility
Structure (SMILES): CN(C)c1cccc2c(S(=O)(=O)Oc3ccc(-c4csc(NC(=N)N)n4)cc3)cccc12 [17e, 5-dimethylamino-naphthalene-1-sulfonic acid 4-(2-guanidino-thiazol-4-yl)-phenyl ester]
GI50 (CWR22Rv1 cells [3]): ~0.5 µM
DNA synthesis (BrdU incorporation) (LNCaP cells [6]): unaffected
BrdU incorporation compared to control (DU145 cells [7]): ~ 40%
Reduction in DNA synthesis as measured by BrdU uptake (PC-3 cells [8]; PC-3): 10 fold
BrdU incorporation compared to control (PC-3 cells [8]; PC-3, 1 μM, 24 h): ~ 10%
Cell cycle effect (PC-3 cells [9]; 6 h): increased S and G2/M populations
Cell cycle effect (PC-3 cells [9]; 24 h): complete cell cycle arrest in the G2/M phase
Cell death (SubG1 population) (PC-3 cells [9]; 48 h): increase in cells death
Cell cycle effect (G2/M arrest persistence) (PC-3 cells [9]; through 48 h): continued unchanged
Cell cycle effect (CWR22Rv1 cells [10]): G2/M arrest
Cell cycle effect (LNCaP cells [11]): little change from control
Actin disruption compared to control (PC-3 cells [12]; PC-3, 2 h, 250 nM, 1 μM and 5 μM): increasing amounts of actin disruption
Concentration at which actin disruption begins (PC-3 cells [12]; PC-3, 2 h treatment): 250 nM
F-actin disruption (LNCaP cells [13]): did not show any disruption of the F-actin network; also recorded: no actin disruption; also recorded: did not demonstrate any F-actin disruption
Migration of PC-3 cells (PC-3 cells [14]; 3 μM): reduced to the same level as wells that contained only serum free media
Migrated cells compared with IGF-1 alone (PC-3 cells [14]; 5 μM): three times fewer cells
Migration of PC-3 cells through the membrane (PC-3 cells [14]; increasing drug concentrations): dose dependent decrease
Cellular morphology (PC-3 cells [15]): became more spherical
